Assay results from article PMC9035732 (Photoacoustics, 2022).

Legend:
[1] = system: orthotopic human HCC xenograft tumors (SK-Hep1); format: in vivo, mouse; conditions: 1.75 h post-injection, mean±SD, n = 8 mice per group; λex = 785 nm
In short: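 Tumors were orthotopic SK-Hep1 xenografts in female athymic nude mice; the cells were first grown subcutaneously in the hind flank. Mice received IRDye800-labeled target or control peptide i.v. Other groups were pre-blocked with unlabeled peptide or given ICG. Paired white-light and fluorescence laparoscopic images were taken at 1.75 h post-injection. Ultrasound and MR confirmed tumor location.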

[2] = system: orthotopic human HCC xenograft tumors (SK-Hep1); assay: In vivo photoacoustic imaging of orthotopic human HCC xenograft tumors; set-up: species or system mouse; conditions: intravenous, peptide 300 μM in 200 μL PBS; ICG 2.46 mg/kg; λex = 774 nm
In short: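 Mice were female athymic nude mice bearing orthotopic SK-Hep1 tumors, which were first established subcutaneously in the flank. IRDye800-labeled target or control peptide was given i.v. in 200 µL PBS. Blocking groups got unlabeled peptide injected beforehand, and ICG 2.46 mg/kg i.v. served as comparator. 3D photoacoustic images (excitation 774 nm) were taken before and at 0.5, 1, 1.5, 1.75, 2, 4 and 24 h. Intensity came from 2D maximum-intensity projections, with pre-injection images as background, and was expressed as tumor/background ratio.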

## CC1(C)C(/C=C/C=C/C=C/C=C2\N(CCCCS(=O)(=O)O)c3ccc4ccccc4c3C2(C)C)=[N+](CCCCS(=O)(=O)[O-])c2ccc3ccccc3c21 [ICG, Indocyanine green]
[1]
  mean T/B ratio, laparoscopic fluorescence imaging: 0.87 ± 0.2
[2]
  time of peak photoacoustic intensity in tumor post-injection: not observed within 24 h
